From PubChem BioAssay AID651628 (The Scripps Research Institute Molecular Screening Center, 2012)
A number with no mark means an inactive call. Calls of active or inactive are those of the source.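 Rule for the calls: active = at least one off-target enzyme showing weaker fluorescent probe labeling in any proteome panel; inactive = no off-target enzyme affected in any panel.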

System: Membrane Proteome
Assay: proteome-wide probe labelling blockade by competitive ABPP – cell lysate, gel-based fluorescence, soluble and membrane fractions, selectivity assay for PAD4 inhibitor project, late-stage follow-up (AID 651628)
Conditions: MCF7 proteome, CA-Rh gel-based ABPP, anti-target count, at 10 µM, active compounds read high
In short: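 Buffer or medium: DPBS; System: MCF7 soluble or membrane proteome; Quantity: proteome protein concentration of 1 mg/ml; Also added: CA-Rh probe, 10 µM; Times: compound pre-incubation 1 h, then probe labelling 1 h, both 25 °C; Control set: DMSO-only reference; Signal: SDS-PAGE separation with in-gel fluorescence scanning of labelled bands.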

SMILES	number of anti-targets
COC(=O)c1cccc(-c2ccc3c(n2)C(=O)C(N)=CC3=O)n1	0
COC1=C(I)C(=O)c2nc(C#N)ccc2C1=O	> 5 (active)
NC1=CC(=O)c2cccnc2C1=O	0
COC(=O)c1nc(C(=O)OC)c(NC(C)=O)c(-c2ccccc2Br)c1C	0
COC1=C(Br)C(=O)c2nc(-c3ccccn3)ccc2C1=O	> 5 (active)
O=C1C(O)=C(O)C(=O)c2ncccc21	2 (active)
COC1=C(N)C(=O)c2nc(-c3nc(C(=O)O)c(C)c(-c4ccc(OC)c(OC)c4O)c3N)ccc2C1=O	0
O=C1C=C(Br)C(=O)c2ncccc21	> 5 (active)
COC1=C(N)C(=O)c2ncccc2C1=O	0
NC1=CC(=O)c2ccc(-c3ccccn3)nc2C1=O	0
COC1=CC(=O)c2nc(C#N)ccc2C1=O	> 5 (active)
COC(=O)c1cccc(-c2ccc3c(n2)C(=O)C(Br)=CC3=O)n1	0
COC1=C(Br)C(=O)c2ncccc2C1=O	> 5 (active)
NC1=CC(=O)c2ccc(-c3cccc(C(=O)O)n3)nc2C1=O	0
